Laboratory results: ChEMBL document CHEMBL2375276, “Antibacterial oxazolidinone analogues having a N-hydroxyacetyl-substituted seven-membered [1,2,5]triazepane or [1,2,5]oxadiazepane C-ring unit” (Eur J Med Chem, 2013)
Values after ≈ are worked out from the molar mass of the structure shown.

Columns and labels:
Type in all cases: functional
[1] = system: Haemophilus influenzae; experiment: Antibacterial activity against Haemophilus influenzae SR27914 clinical isolate assessed as growth inhibition by CLSI broth microdilution method
Outline: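 MIC by CLSI broth microdilution using Haemophilus test medium.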

[2] = system: Streptococcus pneumoniae; experiment: Antibacterial activity against Streptococcus pneumoniae SR26207 clinical isolate assessed as growth inhibition by CLSI broth microdilution method
Outline: (§1)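 MIC by CLSI broth microdilution in cation-adjusted Mueller-Hinton broth; S. pneumoniae medium supplemented with 5% lysed horse blood.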

[3] = system: Moraxella catarrhalis; experiment: Antibacterial activity against Moraxella catarrhalis SR26840 clinical isolate assessed as growth inhibition by CLSI broth microdilution method; outline: as §1
[4] = system: Enterococcus faecium; experiment: Antibacterial activity against Enterococcus faecium SR7940 clinical isolate assessed as growth inhibition by CLSI broth microdilution method; outline: as §1
[5] = system: Enterococcus faecalis; experiment: Antibacterial activity against Enterococcus faecalis SR1004 clinical isolate assessed as growth inhibition by CLSI broth microdilution method; outline: as §1
[6] = system: Staphylococcus aureus; experiment: Antibacterial activity against linezolid-resistant Staphylococcus aureus NRS271 assessed as growth inhibition by CLSI broth microdilution method
Outline: (§2)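 MIC by CLSI broth microdilution in cation-adjusted Mueller-Hinton broth. Lowest concentration inhibiting growth taken as MIC.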

[7] = system: Staphylococcus aureus; experiment: Antibacterial activity against Staphylococcus aureus Smith assessed as growth inhibition by CLSI broth microdilution method; outline: as §1
[8] = system: Staphylococcus aureus; experiment: Antibacterial activity against Staphylococcus aureus SR20549 clinical isolate assessed as growth inhibition by CLSI broth microdilution method; outline: as §1
[9] = system: Staphylococcus aureus; experiment: Antibacterial activity against methicillin-resistant Staphylococcus aureus SR3637 infected in JCL/ICR mouse systemic infection model assessed as mortality administered as po measured over 7 days; conditions: 168 h
Outline: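 Five-week-old male JCL/ICR mice (20–25 g), five per group. Infected intraperitoneally with 0.5 or 1.0 mL bacterial suspension (about 100× LD50). Oral dosing 1 h post-infection. Mortality followed 7 days; ED50 with 95% confidence limits by logit method.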

[10] = system: Staphylococcus aureus; experiment: Antibacterial activity against methicillin-resistant Staphylococcus aureus SR3637 infected in JCL/ICR mouse systemic infection model assessed as mortality administered as iv measured over 7 days; conditions: 168 h
Outline: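 Five-week-old male JCL/ICR mice (20–25 g), five per group. Infected intraperitoneally with 0.5 or 1.0 mL bacterial suspension (about 100× LD50). Intravenous dosing 1 h post-infection. Mortality followed 7 days; ED50 with 95% confidence limits by logit method.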

[11] = system: Staphylococcus aureus; experiment: Antibacterial activity against methicillin-resistant Staphylococcus aureus SR3637 assessed as growth inhibition by CLSI broth microdilution method; outline: as §2
[12] = system: Haemophilus influenzae; experiment: Ratio of eperezolid MIC to compound MIC for Haemophilus influenzae SR27914 clinical isolate
[13] = system: Streptococcus pneumoniae; experiment: Ratio of eperezolid MIC to compound MIC for Streptococcus pneumoniae SR26207 clinical isolate
[14] = system: Moraxella catarrhalis; experiment: Ratio of eperezolid MIC to compound MIC for Moraxella catarrhalis SR26840 clinical isolate
[15] = system: Enterococcus faecium; experiment: Ratio of eperezolid MIC to compound MIC for Enterococcus faecium SR7940 clinical isolate
[16] = system: Enterococcus faecalis; experiment: Ratio of eperezolid MIC to compound MIC for Enterococcus faecalis SR1004 clinical isolate
[17] = system: Staphylococcus aureus; experiment: Ratio of eperezolid MIC to compound MIC for Staphylococcus aureus Smith
[18] = system: Staphylococcus aureus; experiment: Ratio of eperezolid MIC to compound MIC for Staphylococcus aureus SR20549 clinical isolate
[19] = system: Moraxella catarrhalis; experiment: Ratio of linezolid MIC to compound MIC for Moraxella catarrhalis SR26840 clinical isolate
[20] = system: Streptococcus pneumoniae; experiment: Ratio of linezolid MIC to compound MIC for Streptococcus pneumoniae SR26207 clinical isolate
[21] = system: Haemophilus influenzae; experiment: Ratio of linezolid MIC to compound MIC for Haemophilus influenzae SR27914 clinical isolate
[22] = system: Enterococcus faecium; experiment: Ratio of linezolid MIC to compound MIC for Enterococcus faecium SR7940 clinical isolate
[23] = system: Enterococcus faecalis; experiment: Ratio of linezolid MIC to compound MIC for Enterococcus faecalis SR1004 clinical isolate
[24] = system: Staphylococcus aureus; experiment: Ratio of linezolid MIC to compound MIC for Staphylococcus aureus Smith
[25] = system: Staphylococcus aureus; experiment: Ratio of linezolid MIC to compound MIC for Staphylococcus aureus SR20549 clinical isolate

`CC(=O)NC[C@H]1CN(c2cc(F)c(N3CCON(C(=O)CO)CC3)c(F)c2)C(=O)O1` was tested, and the MIC [1] was 16 µg/mL (≈ 37.3 µM), the MIC [2] was 1 µg/mL (≈ 2.33 µM) and the MIC [3] was 8 µg/mL (≈ 18.7 µM). For the same compound, the MIC [4] was 2 µg/mL (≈ 4.67 µM), the MIC [5] was 4 µg/mL (≈ 9.34 µM) and the MIC [6] was 32 µg/mL (≈ 74.7 µM). For the same compound, the MIC [7] was 2 µg/mL (≈ 4.67 µM) and the MIC [8] was 2 µg/mL (≈ 4.67 µM).
In the case of `CC(=O)NC[C@H]1CN(c2cc(F)c(N3CCNOCC3)c(F)c2)C(=O)O1`, the MIC [1] was 16 µg/mL (≈ 43.2 µM), the MIC [2] was 0.25 µg/mL (≈ 0.675 µM) and the MIC [3] was 4 µg/mL (≈ 10.8 µM). It also gave an MIC [4] of 1 µg/mL (≈ 2.7 µM), an MIC [5] of 2 µg/mL (≈ 5.4 µM) and an MIC [6] of 16 µg/mL (≈ 43.2 µM). For the same compound, the MIC [7] was 1 µg/mL (≈ 2.7 µM) and the MIC [8] was 1 µg/mL (≈ 2.7 µM).
In the case of `CC(=S)NC[C@H]1CN(c2ccc(N3CCNN(C(=O)CO)CC3)c(F)c2)C(=O)O1`, the ED50 [9] was > 10 mg/kg, the ED50 [10] was 2.95 mg/kg and the MIC [11] was 0.25 µg/mL (≈ 0.588 µM). For the same compound, the Ratio [12] was 4, the Ratio [13] was 4 and the Ratio [14] was 4. For the same compound, the Ratio [15] was 4, the Ratio [16] was 4 and the Ratio [17] was 4. It also gave a Ratio [18] of 4, a Ratio [19] of 4 and a Ratio [20] of 4. It also gave a Ratio [21] of 4, a Ratio [22] of 4 and a Ratio [23] of 4. The Ratio [24] was 4, the Ratio [25] was 4 and the MIC [1] was 2 µg/mL (≈ 4.7 µM). For the same compound, the MIC [2] was ≤ 0.063 µg/mL, the MIC [3] was 1 µg/mL (≈ 2.35 µM) and the MIC [4] was 0.5 µg/mL (≈ 1.18 µM). The MIC [5] was 0.5 µg/mL (≈ 1.18 µM), the MIC [6] was 8 µg/mL (≈ 18.8 µM) and the MIC [7] was 0.25 µg/mL (≈ 0.588 µM). For the same compound, the MIC [8] was 0.5 µg/mL (≈ 1.18 µM).
`CC(=S)NC[C@H]1CN(c2cc(F)c(N3CCNN(C(=O)CO)CC3)c(F)c2)C(=O)O1` showed an ED50 [9] of 9.83 mg/kg, an ED50 [10] of 2.95 mg/kg and an MIC [11] of 0.125 µg/mL (≈ 0.282 µM). It also gave a Ratio [12] of 4, a Ratio [13] of 4 and a Ratio [14] of 4. For the same compound, the Ratio [15] was 4, the Ratio [16] was 4 and the Ratio [17] was 4. The Ratio [18] was 4, the Ratio [19] was 4 and the Ratio [20] was 4. For the same compound, the Ratio [21] was 4, the Ratio [22] was 4 and the Ratio [23] was 4. It also gave a Ratio [24] of 4, a Ratio [25] of 4 and an MIC [1] of 2 µg/mL (≈ 4.51 µM). For the same compound, the MIC [2] was 0.063 µg/mL (≈ 0.142 µM), the MIC [3] was 0.5 µg/mL (≈ 1.13 µM) and the MIC [4] was 0.125 µg/mL (≈ 0.282 µM). It also gave an MIC [5] of 0.25 µg/mL (≈ 0.564 µM), an MIC [6] of 1 µg/mL (≈ 2.25 µM) and an MIC [7] of 0.25 µg/mL (≈ 0.564 µM). It also gave an MIC [8] of 0.125 µg/mL (≈ 0.282 µM).
Compound `CC(=S)NC[C@H]1CN(c2cc(F)c(N3CCON(C(=O)CO)CC3)c(F)c2)C(=O)O1` has a Ratio [12] of 4, a Ratio [13] of 4 and a Ratio [14] of 4. For the same compound, the Ratio [15] was 4, the Ratio [16] was 4 and the Ratio [17] was 4. It also gave a Ratio [18] of 4, a Ratio [19] of 4 and a Ratio [20] of 4. For the same compound, the Ratio [21] was 4, the Ratio [22] was 4 and the Ratio [23] was 4. It also gave a Ratio [24] of 4, a Ratio [25] of 4 and an MIC [1] of 4 µg/mL (≈ 9 µM). It also gave an MIC [2] of 0.063 µg/mL (≈ 0.142 µM), an MIC [3] of 1 µg/mL (≈ 2.25 µM) and an MIC [4] of 0.25 µg/mL (≈ 0.562 µM). For the same compound, the MIC [5] was 0.25 µg/mL (≈ 0.562 µM), the MIC [6] was 2 µg/mL (≈ 4.5 µM) and the MIC [7] was 0.25 µg/mL (≈ 0.562 µM). For the same compound, the MIC [8] was 0.125 µg/mL (≈ 0.281 µM).
`CC(=S)NC[C@H]1CN(c2cc(F)c(N3CCNOCC3)c(F)c2)C(=O)O1` was tested, and the MIC [1] was 2 µg/mL (≈ 5.18 µM), the MIC [2] was 0.063 µg/mL (≈ 0.163 µM) and the MIC [3] was 1 µg/mL (≈ 2.59 µM). For the same compound, the MIC [4] was 0.125 µg/mL (≈ 0.323 µM), the MIC [5] was 0.25 µg/mL (≈ 0.647 µM) and the MIC [6] was 4 µg/mL (≈ 10.4 µM). For the same compound, the MIC [7] was 0.25 µg/mL (≈ 0.647 µM) and the MIC [8] was 0.25 µg/mL (≈ 0.647 µM).
In the case of `COC(=S)NC[C@H]1CN(c2cc(F)c(N3CCON(C(=O)CO)CC3)c(F)c2)C(=O)O1`, the Ratio [12] was 4, the Ratio [13] was 4 and the Ratio [14] was 4. It also gave a Ratio [15] of 4, a Ratio [16] of 4 and a Ratio [17] of 4. It also gave a Ratio [18] of 4, a Ratio [19] of 4 and a Ratio [20] of 4. For the same compound, the Ratio [21] was 4, the Ratio [22] was 4 and the Ratio [23] was 4. It also gave a Ratio [24] of 4, a Ratio [25] of 4 and an MIC [1] of 4 µg/mL (≈ 8.69 µM). The MIC [2] was 0.125 µg/mL (≈ 0.271 µM), the MIC [3] was 1 µg/mL (≈ 2.17 µM) and the MIC [4] was 0.25 µg/mL (≈ 0.543 µM). For the same compound, the MIC [5] was 0.5 µg/mL (≈ 1.09 µM), the MIC [6] was 2 µg/mL (≈ 4.34 µM) and the MIC [7] was 0.25 µg/mL (≈ 0.543 µM). For the same compound, the MIC [8] was 0.25 µg/mL (≈ 0.543 µM).
`COC(=S)NC[C@H]1CN(c2cc(F)c(N3CCNOCC3)c(F)c2)C(=O)O1` gave an MIC [1] of 8 µg/mL (≈ 19.9 µM), an MIC [2] of 0.125 µg/mL (≈ 0.311 µM) and an MIC [3] of 1 µg/mL (≈ 2.48 µM). It also gave an MIC [4] of 0.25 µg/mL (≈ 0.621 µM), an MIC [5] of 0.5 µg/mL (≈ 1.24 µM) and an MIC [6] of 4 µg/mL (≈ 9.94 µM). For the same compound, the MIC [7] was 0.5 µg/mL (≈ 1.24 µM) and the MIC [8] was 0.25 µg/mL (≈ 0.621 µM).
In the case of `O=C(CO)N1CCN(c2ccc(N3C[C@H](Cn4ccnn4)OC3=O)cc2F)CCN1`, the ED50 [10] was 0.77 mg/kg, the MIC [1] was 16 µg/mL (≈ 38.1 µM) and the MIC [2] was 1 µg/mL (≈ 2.38 µM). For the same compound, the MIC [3] was 8 µg/mL (≈ 19.1 µM), the MIC [4] was 4 µg/mL (≈ 9.54 µM) and the MIC [5] was 4 µg/mL (≈ 9.54 µM). The MIC [6] was 64 µg/mL (≈ 153 µM), the MIC [7] was 4 µg/mL (≈ 9.54 µM) and the MIC [8] was 2 µg/mL (≈ 4.77 µM).
